Compounds with a hit are over-represented: about 2.3% of the library has one in this group of screens.
PDI turbidity – blocks human protein disulfide isomerase activity; PDI insulin aggregation turbidity, A650, 90 min; inhibition, % at 10 µM; 0.052% of 350,000 active;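 active = mean inhibition across replicates of 30% or more, whatever share of single replicates reach that level; inconclusive = mean inhibition below 30% while every single replicate reaches 30%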
Target sequence (P07237 whole entry, looked up): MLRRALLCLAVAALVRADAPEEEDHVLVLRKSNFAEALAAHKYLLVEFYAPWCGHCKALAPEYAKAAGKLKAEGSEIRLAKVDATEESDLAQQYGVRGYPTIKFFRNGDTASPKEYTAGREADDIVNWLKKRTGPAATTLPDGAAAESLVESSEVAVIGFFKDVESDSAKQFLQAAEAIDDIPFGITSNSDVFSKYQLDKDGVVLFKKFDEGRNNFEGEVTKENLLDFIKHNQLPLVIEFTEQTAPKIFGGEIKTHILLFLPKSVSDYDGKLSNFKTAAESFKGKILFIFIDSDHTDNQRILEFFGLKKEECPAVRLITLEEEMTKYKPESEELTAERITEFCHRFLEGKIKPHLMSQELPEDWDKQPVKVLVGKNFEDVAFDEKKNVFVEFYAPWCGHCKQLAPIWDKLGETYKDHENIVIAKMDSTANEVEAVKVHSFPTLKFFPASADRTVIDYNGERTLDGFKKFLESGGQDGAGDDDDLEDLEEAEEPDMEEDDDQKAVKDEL
F508del corr – correctors of CFTR F508del function in bronchial epithelial cells. CFBE cells, YFP halide quenching; stimulated with forskolin plus potentiator P3; % fluorescence drop versus neutral controls. activity (quench increase), % at 7.58 µM. 0.36% of 350,000 active. AID 720511;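 active = mean added fluorescence quench of at least 8% versus neutral control, with both replicates also reaching 8%; inconclusive = only one of the mean or replicate conditions met; inactive = mean below 8% and not both replicates reaching 8%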;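 note: cells transiently co-express mutant CFTR-F508del with the halide-sensitive YFP; corrector assay measuring rescue of mutant channel to the surface after 24 h compound exposure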
C2C12 statin – suppressors of simvastatin-induced myotoxicity in C2C12 myotubes | ATP luminescence, 48 h; scaled: DMSO 0, geranylgeraniol control 100 | rescue of ATP level, % at 7.49 µM | 0.78% of 330,000 active | AID 602340;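 active = mean ATP rescue above about 67%, or every replicate alone reaching that limit, limit read from the data, passing the limit was not always enough; inconclusive = no clear call, values can overlap the other calls; inactive = mean under the limit and some replicate under it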;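 note: myotubes were challenged with 10 µM simvastatin during compound exposure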
ERp5 inh – inhibitors of human ERp5 | ERp5 insulin aggregation, absorbance 650 nm, 90 min | Q15084 | 0.05% of 350,000 active | inhibition, % at 9.99 µM | AID 651711;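 active = mean replicate inhibition above about 25%, with every replicate also reaching it, limit read from the data, passing the limit was not always enough; inconclusive = only one of those two criteria met; inactive = neither criterion met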
DENV2 CPE – inhibitors of DENV2 cytopathic effect | DENV2-infected cells, cytopathic effect rescue, plate reader | 1.7% of 350,000 active | CPE inhibition, % at 9.99 µM; in the data active = CPE inhibition above about 20%, passing the limit was not always enough; inconclusive = no clear call, values can overlap the other calls; tested in BHK-21 cells
Cneo AK release – causes C. neoformans cell lysis; adenylate kinase release luminescence, 4 h; normalised: neutral wells 0, clomiphene wells 100; lysis activity, % at 15 µM; 0.2% of 360,000 active;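 active = mean lysis activity across replicates of at least 80%, whatever share of replicates individually reach that level; inactive = mean lysis activity below 80%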
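Material: C. neoformans cells | Amount: Yeast cell density of 5 × 10^6 cells/mL | Medium: Fresh YPD growth medium | Dosing: Single dose | Times: Static 4 h at 37 °C with compound, 1 h detection | Detection: AK luminescence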
Large screens that a line does not name were inactive; ! = not active in a repeat.

COc1ccc(NC(=O)N(C)C[C@@H]2OCCCC[C@@H](C)Oc3ccc(NS(=O)(=O)c4ccc(OC)cc4)cc3C(=O)N([C@@H](C)CO)C[C@H]2C)cc1	DENV2 CPE inconclusive (no result: PDI turbidity, C2C12 statin, ERp5 inh)
COCC(=O)Nc1ccc2c(c1)C(=O)N(C)C[C@@H](OC)[C@@H](C)CN(Cc1cccnc1)[C@@H](C)CO2	none (no result: PDI turbidity)
COc1cc(-c2cc(=O)c3ccc(O)cc3o2)cc(OC)c1OC	none (no result: PDI turbidity)
COc1ccc(-c2ccc3c(c2)[C@@H]2[C@@H](CCN2C(=O)C2CCCC2)[C@H](CO)N3C)cc1	none (no result: PDI turbidity, C2C12 statin, Cneo AK release)
Cn1c(=O)n(CC(=O)NC2CCCCC2)c(=O)c2ccccc21	C2C12 statin 72 (no result: F508del corr, ERp5 inh, DENV2 CPE)
O=C(Nc1ccccc1)N1CCCCN2[C@H](CO)[C@H](c3ccc(Br)cc3)[C@H]2C1	DENV2 CPE 32 (no result: PDI turbidity)
CCCCNC(=O)C1(C)CCN1C(=O)c1cc(-c2cccs2)oc1C (stereo not drawn)	DENV2 CPE 33
C[C@@H]1CCCCO[C@H](CN(C)Cc2ccncc2)[C@H](C)CN([C@@H](C)CO)C(=O)c2cc(NC(=O)Nc3ccc(C(F)(F)F)cc3)ccc2O1	none (no result: PDI turbidity, C2C12 statin)
CN1C(=O)c2cc(NC(=O)Cc3cccs3)ccc2OC[C@@H]2O[C@H](CC(=O)N[C@@H]3CCN(Cc4ccccc4)C3)CC[C@H]21	none (no result: PDI turbidity, F508del corr)
C[C@@H]1CN([C@H](C)CO)C(=O)c2cc(NC(=O)Nc3cccc4ccccc34)ccc2O[C@H]1CN(C)Cc1ccc(C(=O)O)cc1	none (no result: PDI turbidity)
O=C(C[C@@H]1C[C@H]2c3cc(NC(=O)C4CCC4)ccc3O[C@H]2[C@@H](CO)O1)NCCN1CCCCC1	none (no result: PDI turbidity)
CN(C(=O)c1cccc(C#N)c1)c1nnc(-c2ccncc2)s1	none (no result: F508del corr, C2C12 statin, ERp5 inh, DENV2 CPE)
C[C@@H]1CCCCO[C@@H](CN(C)C(=O)Nc2cccc3ccccc23)[C@H](C)CN([C@H](C)CO)C(=O)c2cc(NS(=O)(=O)c3cccs3)ccc2O1	C2C12 statin 108 (no result: PDI turbidity)
C[C@H](CO)N1C[C@H](C)[C@@H](CN(C)C)OCCCC[C@H](C)Oc2ccc(NS(=O)(=O)c3cn(C)cn3)cc2C1=O	none (no result: PDI turbidity, C2C12 statin)
O=C(Cc1ccccn1)N[C@@H]1CC[C@@H](CCn2cc(-c3cccnc3)nn2)O[C@H]1CO	none (no result: PDI turbidity)
COC(=O)[C@@]1(Cc2ccc(F)cc2)[C@H]2c3cc(C(=O)N(C)C)n(Cc4ccc(OC(F)(F)F)cc4)c3C[C@H]2CN1C(=O)c1ccccc1	DENV2 CPE 20 (no result: PDI turbidity, C2C12 statin, Cneo AK release)
CC(=O)O[C@@H]1[C@H]2[C@@H](C[C@@H](C)[C@@H]3CCC(=O)[C@@]13C)OC(=O)[C@@H]2C	none
C[C@H]1CN([C@@H](C)CO)C(=O)c2cccc(NS(=O)(=O)c3ccccc3)c2O[C@@H]1CN(C)Cc1ccc(Cl)c(Cl)c1	DENV2 CPE 85 (no result: PDI turbidity)
COc1ccc(C#Cc2ccc3c(c2)O[C@H](CN(C)C(=O)Nc2cccc(OC)c2)[C@H](C)CN([C@@H](C)CO)S3(=O)=O)cc1	C2C12 statin 73, DENV2 CPE inconclusive, Cneo AK release 86 (no result: PDI turbidity)
COc1ccc([C@H]2C[C@@H](n3cc(C4CC4)nn3)[C@H](O)CN2Cc2cccs2)cc1	DENV2 CPE 35
COc1ccccc1N1CCN(C(=O)c2cc(-c3ccc(F)cc3)[nH]c2C)CC1	C2C12 statin 119
COc1ccc(NC(=O)Nc2ccc3c(c2)C(=O)N([C@H](C)CO)C[C@@H](C)[C@@H](CN(C)S(C)(=O)=O)O3)cc1	none (no result: PDI turbidity)
COc1ccc2c3c([nH]c2c1)[C@@H](CO)N(S(=O)(=O)c1cn(C)cn1)CC31CN(CC2CCOCC2)C1	none (no result: PDI turbidity, C2C12 statin, ERp5 inh, Cneo AK release)
C[C@H](CO)N1C[C@H](C)[C@@H](CN(C)C(=O)Nc2cccc3ccccc23)Oc2ccc(N(C)C)cc2C1=O	DENV2 CPE 34 (no result: PDI turbidity)
CCCC[C@@H]1CNC(=O)C(=O)N1CCCCC1CCCCC1	DENV2 CPE 42 (no result: PDI turbidity, C2C12 statin, Cneo AK release)
Cc1ccc(N(C(=O)C2CCC(=O)N2)C2(C(=O)NC3CCCCC3)CCCCC2)cc1 (stereo not drawn)	C2C12 statin 119 (no result: F508del corr, ERp5 inh, DENV2 CPE)
Cc1nnc(N2C(=O)C(O)=C(C(=O)c3ccco3)C2c2ccc(F)cc2)s1 (stereo not drawn)	DENV2 CPE inconclusive
C[C@@H]1CN([C@H](C)CO)S(=O)(=O)c2ccc(/C=C/c3ccccc3)cc2O[C@@H]1CN(C)C(=O)c1ccc2c(c1)OCO2	none (no result: PDI turbidity)
O=C(Nc1ccccc1)N1CCCCN2[C@H](C1)[C@@H](c1ccc(-c3ccccc3)cc1)[C@@H]2CO	none (no result: PDI turbidity, C2C12 statin)
O=C(NCC1CC1)[C@H]1N[C@H]2c3ccc(-c4ccccc4F)c(=O)n3C[C@H]2[C@@H]1CO	none (no result: PDI turbidity)
C[C@@H]1CN([C@@H](C)CO)S(=O)(=O)c2ccc(C#CCN(C)C)cc2O[C@H]1CN(C)C(=O)C1CCCCC1	none (no result: PDI turbidity)
Cc1nnc(Sc2nc3c(c(=O)n(C)c(=O)n3C)n2Cc2ccccc2Cl)s1	C2C12 statin 118 (no result: F508del corr, ERp5 inh, DENV2 CPE)
C[C@H]1CN([C@@H](C)CO)C(=O)c2cccc(NS(=O)(=O)c3ccc(F)cc3)c2O[C@@H]1CN(C)Cc1ccc(Cl)c(Cl)c1	DENV2 CPE 23 (no result: PDI turbidity)
C[C@@H]1CN([C@@H](C)CO)C(=O)Cc2cc(NC(=O)Nc3ccccc3)ccc2O[C@@H]1CN(C)S(=O)(=O)c1cn(C)cn1	none (no result: PDI turbidity)
Cc1ncc([N+](=O)[O-])n1CC(=O)Nc1ccc(Cl)cc1	none
COc1ccc2c3c([nH]c2c1)[C@H](CO)N(C(=O)NC(C)C)CC31CCN(Cc2ccc(F)cc2)CC1	DENV2 CPE inconclusive (no result: PDI turbidity, C2C12 statin, Cneo AK release)
C[C@@H]1CN([C@@H](C)CO)C(=O)c2cc(NS(=O)(=O)c3cccs3)ccc2O[C@@H](C)CCCCO[C@@H]1CN(C)S(=O)(=O)c1cn(C)cn1	DENV2 CPE 34 (no result: PDI turbidity)
COCC#Cc1cnc2c(c1)C(=O)N([C@@H](C)CO)C[C@@H](C)[C@@H](CN(C)C(=O)C1CC1)O2	Cneo AK release 87 (no result: PDI turbidity)
CO[C@H]1CN(C)C(=O)c2ccc(NC(=O)Nc3ccc(Cl)cc3)cc2OC[C@@H](C)NC[C@H]1C	none (no result: PDI turbidity, ERp5 inh, DENV2 CPE, Cneo AK release)
CC(=O)N(C)C[C@H]1Oc2cc(C#Cc3ccc(F)cc3)ccc2S(=O)(=O)N([C@H](C)CO)C[C@@H]1C	Cneo AK release 110 (no result: PDI turbidity, DENV2 CPE)
O=C(C[C@@H]1C[C@H]2c3cc(NC(=O)CC4CC4)ccc3O[C@H]2[C@H](CO)O1)NCc1cccc(F)c1	F508del corr 9.0 (no result: PDI turbidity)
CCN(CC(=O)NCc1cccs1)C(=O)/C=C/c1cc(OC)ccc1OC	none
COc1ccc2c3c([nH]c2c1)[C@H](CO)N(Cc1cccc(F)c1)CC31CCN(C(C)=O)CC1	none (no result: PDI turbidity, C2C12 statin, Cneo AK release)
O=C(NNCc1ccc(O)cc1)c1ccccc1Cl	DENV2 CPE 74.9
CN1C(=O)c2cc(NC(=O)C3CCCCC3)ccc2OC[C@H]2O[C@H](CC(=O)NC3CCCC3)CC[C@@H]21	none (no result: PDI turbidity, ERp5 inh, DENV2 CPE, Cneo AK release)
C[C@@H]1CN([C@@H](C)CO)C(=O)c2cc(NS(=O)(=O)c3ccccc3)ccc2O[C@@H](C)CCCCO[C@@H]1CN(C)CC1CCCCC1	DENV2 CPE 55 (no result: PDI turbidity)
COc1ccc(-c2cnc3c(c2)C(=O)N([C@H](C)CO)C[C@H](C)[C@H](CN(C)S(=O)(=O)c2ccc(F)cc2)O3)cc1	C2C12 statin 102 (no result: PDI turbidity)
C[C@H]1CCCCO[C@H](CN(C)C(=O)Cc2ccccc2)[C@@H](C)CN([C@@H](C)CO)C(=O)c2cc(NC(=O)NC3CCCCC3)ccc2O1	DENV2 CPE 25.4 (no result: PDI turbidity, C2C12 statin, ERp5 inh)
COc1cc(C(=O)Nc2nnc(-c3sccc3C)s2)cc(OC)c1OC	C2C12 statin 98.4 (no result: F508del corr, ERp5 inh, DENV2 CPE)
